Screens as filed in PubChem.
G6PDH CS: L. mesenteroides G6PDH inhibition counter-screen; Purified L. mesenteroides G6PDH, diaphorase/resazurin coupled fluorescence, 45 min; inhibition, % at 5 µM; 200,000 compounds, 0.12% hits; AID 1020; in the data active = inhibition above about 50%
PfGluPho inh: PfG6PD (Plasmodium falciparum) enzyme inhibition. PfGluPho enzyme, NADPH resazurin-diaphorase fluorescence. inhibition, % at 20 µM. 350,000 compounds, 0.78% hits. AID 504690;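 active = inhibition reaching at least a set limit at 20 µM in the primary screen, cut at about 59% in these data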
HKDC1 inh: HKDC1 (human) hexokinase inhibition | recombinant HKDC1, G6PDH/diaphorase resazurin coupled fluorescence | inhibition, % at 20 µM | 340,000 compounds, 0.16% hits | AID 493160;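 active = inhibition above about 35% when tested at 20 µM, limit read from the data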
Target sequence (Q2TB90 whole entry, looked up): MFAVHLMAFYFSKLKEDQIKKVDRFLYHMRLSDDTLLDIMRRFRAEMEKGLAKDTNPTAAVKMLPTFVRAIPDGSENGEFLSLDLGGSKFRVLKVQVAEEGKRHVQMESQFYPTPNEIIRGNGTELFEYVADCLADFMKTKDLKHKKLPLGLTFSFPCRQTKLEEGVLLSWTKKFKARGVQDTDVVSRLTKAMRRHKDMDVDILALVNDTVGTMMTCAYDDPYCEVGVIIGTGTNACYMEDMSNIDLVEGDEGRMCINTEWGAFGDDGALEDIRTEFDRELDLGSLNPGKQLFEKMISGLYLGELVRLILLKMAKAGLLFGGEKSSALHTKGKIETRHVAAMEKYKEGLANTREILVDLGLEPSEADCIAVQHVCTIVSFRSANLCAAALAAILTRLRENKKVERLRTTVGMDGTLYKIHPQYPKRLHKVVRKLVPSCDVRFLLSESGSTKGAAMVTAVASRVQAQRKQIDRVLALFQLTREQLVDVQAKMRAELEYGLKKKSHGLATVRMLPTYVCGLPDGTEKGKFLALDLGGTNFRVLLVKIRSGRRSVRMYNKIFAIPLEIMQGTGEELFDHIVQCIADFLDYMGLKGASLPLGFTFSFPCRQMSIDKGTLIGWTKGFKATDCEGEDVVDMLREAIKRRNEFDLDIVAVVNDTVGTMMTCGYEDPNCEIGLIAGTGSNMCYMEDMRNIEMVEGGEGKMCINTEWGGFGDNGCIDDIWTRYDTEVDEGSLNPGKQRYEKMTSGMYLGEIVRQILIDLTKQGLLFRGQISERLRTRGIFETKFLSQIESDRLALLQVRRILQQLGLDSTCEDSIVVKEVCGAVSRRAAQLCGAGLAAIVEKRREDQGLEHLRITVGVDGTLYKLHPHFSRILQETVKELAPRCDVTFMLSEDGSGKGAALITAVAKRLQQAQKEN
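Assay system – recombinant HKDC1 (HK5) hexokinase enzyme, produced in-house · Input – HKDC1 at 5 µg/mL · Reagent – glucose plus 1 mM ATP as hexokinase substrates · Timing – 90 min reaction incubation at room temperature, dark · Measured by – G6PDH/diaphorase-coupled fluorescence, 1 mM NADP, 100 µM resazurin, 525/613 nm · Benchmarks – DMSO-enzyme wells negative, buffer-substituted wells positive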
Diaphorase inh: inhibits diaphorase or chemically oxidizes, flagging diaphorase assay artifacts; 190,000 compounds, 0.69% hits; inhibition, % at 20 µM; diaphorase resazurin-to-resorufin fluorescence, NADH, 16 min; bacterial (C. kluyveri) enzyme, not human; AID 1217;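 active = primary screen inhibition at 20 µM above a set limit, cut at about 50% in these data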
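System: Diaphorase enzyme from Clostridium kluyveri | Amount: Enzyme working solution with 0.14 U/mL diaphorase | Benchmarks: No-NADH positive control and DMSO neutral control | Signal: Fluorescence of resorufin formed from resazurin, Ex 544/Em 590 nm | Schedule: 16-min room-temperature incubation before reading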
TbHK1 inh: blocks Trypanosoma brucei hexokinase 1 activity | AID 1430 | 220,000 compounds, 0.11% hits | recombinant TbHK1, G6PDH-coupled NADH A340 | inhibition, % at 10 µM;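 active = inhibition of 50% or more in the single-dose primary screen; inactive = inhibition below 50%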
PfG6PD confirm: PfG6PD inhibition, single-dose confirmed; shares compounds with PfGluPho inh; recombinant PfGluPho, NADPH-diaphorase-resazurin fluorescence; 2,400 compounds, 34% hits; inhibition, % at 20 µM;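 active = inhibition of at least 50% at 20 µM in any single replicate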
Diaphorase 10uM: inhibits diaphorase or oxidizes, flagging false PfG6PD hits. shares compounds with PfGluPho inh. diaphorase-coupled resazurin reduction, fluorescence, NADPH 10 uM. inhibition, % at 20 µM. 820 compounds, 39% hits. AID 504862;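 active = average inhibition reaching 50% or more with the compound at 20 µM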;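 also: resorufin red fluorescence formed as diaphorase reduces resazurin using NADPH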
Diaphorase 30uM: diaphorase inhibition or oxidation at 30 uM NADPH. 820 compounds, 29% hits. Diaphorase/resazurin coupled assay, resorufin fluorescence. AID 504863. inhibition, % at 20 µM. shares compounds with PfGluPho inh;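 active = inhibition averaging 50% or more, tested at 20 µM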
Numbers stand for hits; - = inactive; . = no result given. Hits are enriched below; roughly 1.2% of the tested compounds scored in any of these assays.

SMILES | G6PDH CS | PfGluPho inh | HKDC1 inh | Diaphorase inh | TbHK1 inh | PfG6PD confirm | others
O=S(=O)(NCCS(=O)(=O)N1CCN(c2ccc(F)cc2)CC1)c1ccccc1 | . | - | . | . | . | .
O=[N+]([O-])c1ccc(Nc2ccccc2O)c([N+](=O)[O-])c1 | . | 66.4 | . | . | . | -
COc1cc(CN2CC(=O)N(c3cccc(Cl)c3C)C2=S)cc(OC)c1OC | . | - | - | . | . | .
COc1ccc(S(=O)(=O)N2CCN(C(c3ccccc3)c3ccccc3)CC2)cc1NC(C)=O | . | - | - | . | . | .
Cc1c(C(=O)c2ccc(F)cc2F)c2ccccn2c1CCC#N | . | 94.5 | - | . | . | -
COc1cccc(C2CC(=O)N3CN(c4cccc(Cl)c4C)CSC3=C2C#N)c1OC (stereo not drawn) | - | 85.7 | - | 50.6 | - | -
CC(C)(C)c1ccc(C(=O)NC(=O)COC(=O)CCS(=O)(=O)c2ccccc2)cc1 | . | - | - | . | . | .
O=C(C[C@@H]1C[C@H]2c3cc(NC(=O)c4cccnc4)ccc3O[C@H]2[C@H](CO)O1)NCc1ccc(Oc2ccccc2)cc1 | . | - | . | . | . | .
O=[N+]([O-])c1ccc2c(c1N1CCCCC1)=NC1(CCCCC1)[N+]=2[O-] | . | - | - | . | - | .
Cn1c(C(=O)NCc2ccc3c(c2)OCO3)cc2sccc21 | - | - | - | - | - | .
Cc1ccc(-c2csc3n[nH]c(=S)n23)cc1 | - | 62.6 | - | - | - | -
CC(C)OCCCN1C=C2C(=O)C(C)(OC(=O)CCc3ccccc3)C(=O)C=C2C=C1c1ccc(C#N)cc1 (stereo not drawn) | . | 81.2 | - | . | - | -
COC(=O)c1ccc(Cl)c(NC(=O)CN(c2ccccc2)S(=O)(=O)c2ccc(OC)cc2)c1 | - | 76.1 | - | - | - | -
COc1cc(C(=O)Nc2scc(-c3ccccc3)c2C(=O)O)cc(OC)c1OC | . | 68.6 | - | . | . | -
CCOC(=O)C(C)On1c(-c2cccc(Cl)c2)nc2ccc([N+](=O)[O-])cc21 (stereo not drawn) | - | 64.5 | - | - | - | -
COC(=O)c1cc(OC)c(OC)cc1NC(=O)CCN1C(=O)C2CCCCC2C1=O (stereo not drawn) | . | - | . | . | . | .
CCOc1ccccc1C(=O)NC(C(=O)OCn1nnc2ccccc2c1=O)C(C)C (stereo not drawn) | . | - | . | . | . | .
COc1ccc(CN2CC[C@H]3C=CCc4cccc(c43)C2)cc1 | . | - | - | . | . | .
COc1ccc([C@H]2C[C@H](n3cc(C4CC4)nn3)[C@@H](O)CN2CC2CCCCC2)cc1 | . | - | . | . | . | .
CC1=C(C(N)=O)C(c2ccccc2[N+](=O)[O-])n2ncnc2N1 (stereo not drawn) | . | 65.2 | - | . | . | -
COc1ccc(Nc2nc(-c3ccccc3)nc3ccccc23)cc1S(=O)(=O)N1CCOCC1 | . | - | - | . | - | .
O=C(NC1CCS(=O)(=O)C1)/C(=C\c1ccco1)NC(=O)c1ccccc1 (stereo not drawn) | . | - | - | . | - | .
COc1cc(OC)c(C2CC(=O)N3CN(c4ccccc4)CSC3=C2C#N)cc1OC (stereo not drawn) | - | 80.9 | - | - | - | 58.5 | Diaphorase 10uM=-;Diaphorase 30uM=-
CC1(OC(=O)CCc2ccccc2)C(=O)C=C2C=C(c3ccc(C#N)cc3)N(C3CCCC3)C=C2C1=O (stereo not drawn) | . | 60.8 | - | . | - | -
Cc1sc2nc(CN3CCN(c4ccc(O)cc4)CC3)[nH]c(=O)c2c1C | . | 79.3 | - | . | - | -
SMILES | G6PDH CS | PfGluPho inh | HKDC1 inh | Diaphorase inh | TbHK1 inh | PfG6PD confirm | others
Cc1ccc(OCCC(=O)OC(C)C(=O)NC2CC2)cc1 (stereo not drawn) | . | - | - | . | . | .
COc1ccccc1N1CSC2=C(C#N)C(c3ccc(SC)cc3)CC(=O)N2C1 (stereo not drawn) | - | 67.5 | - | 64.8 | - | 51.9 | Diaphorase 10uM=-;Diaphorase 30uM=-
COc1ccc(-c2cc3nc(-c4ccccc4)cc(N4CCCC(O)C4)n3n2)cc1 (stereo not drawn) | - | - | - | - | - | .
COc1ccc2c(c1)sc1nc(-c3ccccc3)cn12 | - | 97.8 | - | - | - | -
O=C(Nc1nc(-c2ccco2)cs1)c1ccccc1 | - | - | - | - | - | .
COc1ccc(OC)c(C2CC(=O)N3CN(c4ccc(C)c(Cl)c4)CSC3=C2C#N)c1 (stereo not drawn) | - | 77.6 | - | - | - | -
COc1ccccc1/C=N/NC(=O)c1c(-c2ccccc2)noc1C | . | 87.0 | - | . | . | 65.7 | Diaphorase 10uM=83.9;Diaphorase 30uM=63.6
COC(=O)CCCC1=CC2=CC(=O)C(C)(OC(=O)c3cccs3)C(=O)C2=CN1CCc1ccccn1 (stereo not drawn) | . | 70.2 | - | . | - | -
COc1cccc(NC(=S)Nc2cccc3ccccc23)c1 | . | - | - | . | . | .
CC(C)C1=CC(=Nc2ccc(S(N)(=O)=O)cc2)C=C(C(C)C)C1=O | . | 75.6 | - | . | . | -
CS(=O)(=O)c1ccc(C(=O)CN2C(=O)NC3(CCCc4ccccc43)C2=O)cc1 (stereo not drawn) | . | - | - | . | . | .
O=c1[nH]cnc(O)c1C(c1ccc2c(c1)OCO2)c1c(O)nc[nH]c1=O | - | - | - | - | - | .
COc1ccc([C@H]2CN(c3ccc(OC)cc3)C(=O)[C@@H]2CC(=O)Nc2ccccc2)cc1 | . | - | . | . | . | .
Cc1ccc(NC(=O)C2(S(=O)(=O)c3ccc(C)cc3)CC2)cc1 | - | - | - | - | - | .
CCc1ccccc1N1CSC2=C(C#N)C(c3cc(OC)c(OC)cc3OC)CC(=O)N2C1 (stereo not drawn) | - | 67.5 | - | 50.0 | - | -
CCOc1ccc(CNC(=O)CN2C(=O)CSc3ccc(S(=O)(=O)N4CCOCC4)cc32)cc1OC | . | - | - | . | . | .
C=CCN1C=C2C(=O)C(C)(OC(=O)c3cccs3)C(=O)C=C2C=C1CCCC(=O)OC (stereo not drawn) | . | - | - | . | - | .
CCOC(=O)COn1c(-c2cccc(Cl)c2)nc2ccc([N+](=O)[O-])cc21 | - | 109.7 | - | - | - | -
Cc1nc2sc3c(c2c(=O)[nH]1)CCC3 | - | - | - | - | - | .
CCOC(=O)c1ccc(N2CSC3=C(C#N)C(c4ccc(OC)cc4OC)CC(=O)N3C2)cc1 (stereo not drawn) | - | - | - | - | - | .
NC(=O)c1ccc(N=Cc2c(O)ccc3ccccc23)cc1 | . | - | - | . | . | .
COc1ccc(OC)c(C2CC(=O)N3CN(c4cccc(Cl)c4)CSC3=C2C#N)c1 (stereo not drawn) | - | - | - | - | - | .
Cc1c(C(=O)c2ccc(F)cc2F)c2ccccn2c1CCc1ccccn1 | . | - | . | . | . | .
Cc1onc(-c2ccccc2)c1C(=O)N/N=C/c1cn(C)c2ccccc12 | - | 90.0 | - | - | - | 70.9 | Diaphorase 10uM=68.2;Diaphorase 30uM=57.8
CN(CCO)c1nc(N)c2c(N)nc3c(c2c1C#N)CC(=O)N3C1CCCC1 | - | . | . | - | - | .
CCOC(=O)c1cc(C)[nH]c(=S)c1C#N | - | 74.2 | - | 51.8 | - | -
Cc1onc(-c2ccccc2)c1C(=O)N/N=C/c1cccs1 | . | 62.3 | - | . | - | -
